{"data": "Assay results from different studies", "target": "Serine/threonine-protein kinase PAK 5 (PAK5, Homo sapiens, UniProt Q9P286)", "note": "Lines come from different studies, so protocols differ."}
{"Compound": "N#CC1(c2ccccn2)CCN(Cc2cc(C(=O)O)c(=O)n3ccccc23)CC1", "effect on": "cell-free assay", "method": "competition with immobilised ligand", "concentration": "1 µM", "measurement": "remaining binding", "result": "96%"}
{"Compound": "C#Cc1n[nH]c2c(-c3cn(C(C)c4ccccn4)c(=O)[nH]c3=O)cc(F)cc12 (stereo not shown)", "effect on": "enzyme activity", "action": "inhibitor", "concentration": "1 µM", "measurement": "inhibition", "result": "-3.8%"}
{"Compound": "Cn1cc(-c2cccc(N3CCc4c(sc5c4CC(C)(C)C5)C3=O)c2CO)cc(Nc2ccncn2)c1=O", "effect on": "enzyme activity", "action": "inhibitor", "concentration": "1 µM", "measurement": "inhibition", "result": "4%"}
{"Compound": "COc1cc(Nc2ncc(F)c(Nc3ccc4c(n3)NC(=O)C(C)(C)O4)n2)cc(OC)c1OC", "effect on": "binding", "concentration": "10 µM", "measurement": "inhibition", "result": "100%"}
{"Compound": "Nc1ncc(-c2nc(N3CCOCC3)nc(N3CCOCC3)n2)c(C(F)F)n1", "effect on": "binding", "method": "competition with immobilised ligand", "concentration": "10 µM", "measurement": "remaining binding", "result": "52%"}
{"Compound": "Cn1cc(-c2cc(F)cc(N3CCn4c(cc5c4CCCC5)C3=O)c2CO)cc(Nc2ccc(N3CCN(C4COC4)CC3)cn2)c1=O", "effect on": "enzyme activity", "action": "inhibitor", "concentration": "0.1 µM", "measurement": "inhibition", "result": "10%"}
{"Compound": "O=c1[nH]c2ccccc2n1C1CCN(Cc2ccc(-c3[nH]c4cc5ncnc5cc4nc3-c3ccccc3)cc2)CC1", "effect on": "cell-free assay", "concentration": "0.5 µM", "measurement": "remaining signal", "result": "110%"}
{"Compound": "Cc1nn(C)cc1-c1nc2c(N3CCN(Cc4ccc(Cl)cc4)CC3)c(Cl)cnc2[nH]1", "effect on": "binding", "method": "competition with immobilised ligand", "concentration": "1 µM", "measurement": "remaining binding", "result": "83%"}
{"Compound": "Cn1cncc1[C@@](O)(COc1ccc(C#N)cc1-c1ccc(OC(F)(F)F)cc1)c1ccc(C#N)cc1", "effect on": "cell-free assay", "method": "competition with immobilised ligand", "concentration": "1 µM", "measurement": "remaining binding", "result": "100%"}
{"Compound": "COc1ncccc1-c1cnn2ccc(N3CCN(C(=O)OC(C)C)CC3)nc12", "effect on": "binding", "method": "competition with immobilised ligand", "concentration": "1 µM", "measurement": "remaining binding", "result": "100%"}
